Data from ChEMBL document CHEMBL5678814, “Novel Mps1 Kinase Inhibitors with Potent Antitumor Activity” (Mol Cancer Ther, 2016).

Legend:
[1] = molecular target: Serine/threonine-protein kinase mTOR (Homo sapiens, UniProt P42345); test: Binding affinity to MTOR (unknown origin) assessed as dissociation constant
[2] = molecular target: Serine/threonine-protein kinase 38 (Homo sapiens, UniProt Q15208); test: Binding affinity to NDR1 (unknown origin) assessed as dissociation constant
HT-1376 = test: Antiproliferative activity against human HT-1376 cells assessed as cell growth inhibition incubated for 96 hrs by MTS assay; assay type: functional, cell-based; conditions: HT-1376, 96 h
SJRH30 = test: Antiproliferative activity against human Rh30 cells assessed as cell growth inhibition incubated for 96 hrs by MTS assay; assay type: functional, cell-based; conditions: SJRH30, 96 h
[3] = Half life in male Wistar rat plasma at 0.5 mg/kg, iv measured after 24 hrs by LC/-MS/MS analysis; assay type: ADME, organism-based
[4] = Tmax in male Wistar rat plasma at 0.5 mg/kg, po measured after 24 hrs by LC/-MS/MS analysis; assay type: ADME, organism-based
Method in brief: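 Male Wistar rats given 0.5 mg/kg orally. Plasma collected from 8 min to 24 h, precipitated with ice-cold acetonitrile (1:5), and analysed by LC/MS-MS. Cmax and Tmax read directly from concentration–time profiles.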

[5] = Oral bioavailability in male Wistar rat plasma at 0.5 mg/kg measured after 24 hrs by LC/-MS/MS analysis; assay type: ADME, organism-based
[6] = Antitumor activity against human A2780cis cells xenografted female athymic NMRI mouse model assessed as T/C ratio at 2.5 mg/kg, po administered twice daily intermittent for 2 days on/5 days off; assay type: functional; conditions: time 7 day
[7] = Toxicity in human A2780cis cells xenografted female athymic NMRI mouse model assessed as change in body weight at 2.5 mg/kg, po administered twice daily intermittent for 2 days on/5 days off; assay type: organism-based; conditions: in vivo, 168 h, time 7 day
Method in brief: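 A2780cis cells (2×10^6 in 100% Matrigel) implanted s.c. in athymic mice. Treatment started at ~30 mm2. Oral dosing twice daily, 2 days on/5 days off, with PEG 400/ethanol/Solutol vehicle controls. Dose based on individual body weight. Body weight monitored two to three times weekly as toxicity measure; >20% loss deemed toxic.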

[8] = Synergistic antitumor activity against human MAXF 1384 cells xenografted female athymic NMRI mouse model assessed as MTD at 2 mg/kg,po administered twice daily intermittent for 2 days on/5 days off measured after 48 hrs treatment in the presence of paclitaxel relative to control; assay type: functional; conditions: time 9 day
[9] = In vivo inhibition of Mps1 in NMRI mouse assessed as MTD at => 1 mg/kg,po administered twice daily for 2 days and measured after 3 days relative to control; assay type: functional; conditions: time 2 day
HeLa = test: cells; conditions: Homo sapiens, 4 h
[10] = Tmax in female NMRI mouse plasma at 1 mg/kg, po measured after 24 hrs by LC/-MS/MS analysis
[11] = Oral bioavailability in female NMRI mouse plasma at 1 mg/kg measured after 24 hrs by LC/-MS/MS analysis
A-375 = test: Antiproliferative activity against human A-375 cells assessed as cell growth inhibition incubated for 96 hrs by crystal violet staining; conditions: A-375, 96 h
JJN-3 = test: Antiproliferative activity against human JJN-3 cells assessed as cell growth inhibition incubated for 96 hrs by crystal violet staining; conditions: JJN-3, 96 h
L-363 = test: Antiproliferative activity against human L-363 cells assessed as cell growth inhibition incubated for 96 hrs by crystal violet staining; conditions: L-363, 96 h
OPM-2 = test: Antiproliferative activity against human OPM-2 cells assessed as cell growth inhibition incubated for 96 hrs by crystal violet staining; conditions: OPM-2, 96 h
OV-90 = test: Antiproliferative activity against human OV-90 cells assessed as cell growth inhibition incubated for 96 hrs by crystal violet staining; conditions: OV-90, 96 h
HCT-15 = test: Antiproliferative activity against human HCT-15 cells assessed as cell growth inhibition incubated for 96 hrs by crystal violet staining; conditions: HCT-15, 96 h
[12] = Antiproliferative activity against human OUMS-23 cells assessed as cell growth inhibition incubated for 96 hrs by crystal violet staining; conditions: OUMS-23, 96 h
SK-N-AS = test: Antiproliferative activity against human SK-N-AS cells assessed as cell growth inhibition incubated for 96 hrs by crystal violet staining
IGROV-1 = test: Antiproliferative activity against human IGROV-1 cells assessed as cell growth inhibition incubated for 96 hrs by crystal violet staining; conditions: IGROV-1, 96 h
OVCAR-8 = test: Antiproliferative activity against human OVCAR-8 cells assessed as cell growth inhibition incubated for 96 hrs by crystal violet staining; conditions: OVCAR-8, 96 h
SK-OV-3 = test: Antiproliferative activity against human SK-OV-3 cells assessed as cell growth inhibition incubated for 96 hrs by crystal violet staining; conditions: SK-OV-3, 96 h
[13] = Antiproliferative activity against human A2780cis cells assessed as cell growth inhibition incubated for 96 hrs by crystal violet staining
NCI-H2052 = test: Antiproliferative activity against human NCI-H2052 cells assessed as cell growth inhibition incubated for 96 hrs by crystal violet staining; conditions: NCI-H2052, 96 h
NCI-H1373 = test: Antiproliferative activity against human NCI-H1373 cells assessed as cell growth inhibition incubated for 96 hrs by crystal violet staining; conditions: NCI-H1373, 96 h
NCI-H1770 = test: Antiproliferative activity against human NCI-H1770 cells assessed as cell growth inhibition incubated for 96 hrs by crystal violet staining; conditions: NCI-H1770, 96 h
NCI-H2030 = test: Antiproliferative activity against human NCI-H2030 cells assessed as cell growth inhibition incubated for 96 hrs by crystal violet staining; conditions: NCI-H2030, 96 h
RPMI-7951 = test: Antiproliferative activity against human RPMI-7951 cells assessed as cell growth inhibition incubated for 96 hrs by crystal violet staining; conditions: RPMI-7951, 96 h
MDA-MB-453 = test: Antiproliferative activity against human MDA-MB-453 cells assessed as cell growth inhibition incubated for 96 hrs by crystal violet staining; conditions: MDA-MB-453, 96 h
[14] = Antiproliferative activity against human HeLa-MaTu-ADR cells assessed as cell growth inhibition incubated for 96 hrs by crystal violet staining

Sequence of Serine/threonine-protein kinase 38 (Q15208 whole entry): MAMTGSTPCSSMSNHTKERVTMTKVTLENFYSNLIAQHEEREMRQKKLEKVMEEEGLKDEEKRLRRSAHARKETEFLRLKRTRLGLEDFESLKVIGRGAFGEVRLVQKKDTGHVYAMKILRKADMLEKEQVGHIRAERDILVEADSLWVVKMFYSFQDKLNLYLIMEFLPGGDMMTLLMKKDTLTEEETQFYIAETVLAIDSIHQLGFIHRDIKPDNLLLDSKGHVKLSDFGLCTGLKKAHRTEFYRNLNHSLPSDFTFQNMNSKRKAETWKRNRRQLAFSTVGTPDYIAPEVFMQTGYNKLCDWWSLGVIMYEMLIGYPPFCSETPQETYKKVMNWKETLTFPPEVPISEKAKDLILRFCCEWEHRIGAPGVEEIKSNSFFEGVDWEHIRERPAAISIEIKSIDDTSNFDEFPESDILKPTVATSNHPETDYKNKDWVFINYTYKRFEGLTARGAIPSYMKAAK

Question: Which results are given for COc1cc(S(C)(=O)=O)ccc1Nc1nc2ccc(-c3ccc(NC(=O)[C@H](C)c4ccc(F)cc4)cc3)cn2n1 [BAY-1161909]?
Answer: Kd [1]: 40000 nM; Kd [2]: 40000 nM; IC50 (HT-1376): 3000 nM; IC50 (SJRH30): 450 nM; half-life [3]: 14 h; Tmax [4]: 4 h; bioavailability [5]: 49%; T/C [6]: 0.43; Activity [7]: Non-Toxic; MED [8]: 80%; MED [9]: >=40%; IC50 (HeLa): 56 nM; Tmax [10]: 4 h; bioavailability [11]: 59%; IC50 (A-375): 100 nM; IC50 (JJN-3): 100 nM; IC50 (L-363): 32 nM; IC50 (OPM-2): 130 nM; IC50 (OV-90): 150 nM; IC50 (HCT-15): 110 nM; IC50 [12]: > 3000 nM; IC50 (SK-N-AS): 97 nM; IC50 (IGROV-1): 240 nM; IC50 (OVCAR-8): 190 nM; IC50 (SK-OV-3): 3700 nM; IC50 [13]: 60 nM; IC50 (NCI-H2052): 96 nM; IC50 (NCI-H1373): 190 nM; IC50 (NCI-H1770): 100 nM; IC50 (NCI-H2030): 700 nM; IC50 (RPMI-7951): 280 nM; IC50 (MDA-MB-453): > 3000 nM; IC50 [14]: 180 nM
